Data from publication PMC8853157 (Medicinal Chemistry Research, 2022).
“Also recorded” adds a separate entry of the source.

Key:
dry eye mice model [1] = test: TUNEL staining of corneal epithelium in dry eye mice model; assay type: in vivo, C57/BL6 mice; conditions: for TUNEL positive (Cy3 labeled) cells in cornea, apoptosis: 14 days, vs dry eye model group
Procedure, shortened: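 Female C57/BL6 mice, 6–8 weeks, n=5/group. Dry eye induced over 14 days. Both eyes received 5 µL drops twice daily: test compound 5% or 7% W/V, vehicle, or 5% reference antagonist. Eyes then excised, OCT-embedded and cut into 6 µm frozen central sagittal sections. Sections TUNEL/DAPI-stained. TUNEL-positive cells counted in the central 200 µm corneal epithelial field at ×400. n=10 eyes/group; mean ± SEM.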

dry eye mice model [2] = test: Goblet cell density; assay type: in vivo, C57/BL6 mice; conditions: 14 days, vs dry eye model group
Procedure, shortened: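 Dry eye was induced in female C57/BL6 mice (6–8 weeks, n = 5/group) by RH 15, 2 m/s airflow, 21–23 °C and s.c. scopolamine hydrobromide (0.5 mg/0.2 ml) three times daily for 14 days. Eye drops (5 µL) went to both eyes twice daily. Central frozen sections (6 µm) were PAS-stained, and goblet cells per mm were counted by image analysis. Mean ± SEM, 10 eyes/group.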

dry eye mice model [3] = test: Dry eye mice model, overall effect; assay type: in vivo, C57/BL6 mice; conditions: 5% vs 7% (W/V) compound 1b, topical
Procedure, shortened: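 Female C57/BL6 mice (6–8 weeks, n = 5/group) were kept at RH 15, airflow 2 m/s and 21–23 °C for 14 days, with s.c. scopolamine hydrobromide (0.5 mg/0.2 ml) three times daily. Test compound (5% or 7% W/V) was given as 5 µL drops to both eyes twice daily. Read-outs were fluorescein score summed over five corneal regions, PAS goblet density and TUNEL; 10 eyes/group.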

LFA-1/ICAM-1 [4] = target: LFA-1/ICAM-1 (Homo sapiens, UniProt P20701); test: Jurkat T-cell adhesion assay; assay type: cell-based; conditions: for LFA-1/ICAM-1 antagonist activity in words / IC50 level in words: Jurkat T-cell adhesion assay; for LFA-1/ICAM-1 antagonist activity in words: compared with Lifitegrast
Procedure, shortened: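 Jurkat E6-1 cells (RPMI 1640, 5% FBS, 37 °C, 5% CO2) labeled with 8 μM BCECF for 15 min at room temperature. Cells (5 × 10^5/well) preincubated with compound for 30 min at 37 °C, then settled 1 h at 37 °C on recombinant human ICAM-1–Fc-coated wells. Titration 10−10–10−4 M in triplicate lanes. Non-adherent cells washed off; adherent-cell fluorescence read; IC50 by four-parameter logistic regression.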

LFA-1/ICAM-1 [5] = conditions: read-out: previously reported IC50; HUT 78T cells; cited from earlier work

LFA-1/ICAM-1 (Homo sapiens, UniProt P20701), sequence (P20701 26-1170): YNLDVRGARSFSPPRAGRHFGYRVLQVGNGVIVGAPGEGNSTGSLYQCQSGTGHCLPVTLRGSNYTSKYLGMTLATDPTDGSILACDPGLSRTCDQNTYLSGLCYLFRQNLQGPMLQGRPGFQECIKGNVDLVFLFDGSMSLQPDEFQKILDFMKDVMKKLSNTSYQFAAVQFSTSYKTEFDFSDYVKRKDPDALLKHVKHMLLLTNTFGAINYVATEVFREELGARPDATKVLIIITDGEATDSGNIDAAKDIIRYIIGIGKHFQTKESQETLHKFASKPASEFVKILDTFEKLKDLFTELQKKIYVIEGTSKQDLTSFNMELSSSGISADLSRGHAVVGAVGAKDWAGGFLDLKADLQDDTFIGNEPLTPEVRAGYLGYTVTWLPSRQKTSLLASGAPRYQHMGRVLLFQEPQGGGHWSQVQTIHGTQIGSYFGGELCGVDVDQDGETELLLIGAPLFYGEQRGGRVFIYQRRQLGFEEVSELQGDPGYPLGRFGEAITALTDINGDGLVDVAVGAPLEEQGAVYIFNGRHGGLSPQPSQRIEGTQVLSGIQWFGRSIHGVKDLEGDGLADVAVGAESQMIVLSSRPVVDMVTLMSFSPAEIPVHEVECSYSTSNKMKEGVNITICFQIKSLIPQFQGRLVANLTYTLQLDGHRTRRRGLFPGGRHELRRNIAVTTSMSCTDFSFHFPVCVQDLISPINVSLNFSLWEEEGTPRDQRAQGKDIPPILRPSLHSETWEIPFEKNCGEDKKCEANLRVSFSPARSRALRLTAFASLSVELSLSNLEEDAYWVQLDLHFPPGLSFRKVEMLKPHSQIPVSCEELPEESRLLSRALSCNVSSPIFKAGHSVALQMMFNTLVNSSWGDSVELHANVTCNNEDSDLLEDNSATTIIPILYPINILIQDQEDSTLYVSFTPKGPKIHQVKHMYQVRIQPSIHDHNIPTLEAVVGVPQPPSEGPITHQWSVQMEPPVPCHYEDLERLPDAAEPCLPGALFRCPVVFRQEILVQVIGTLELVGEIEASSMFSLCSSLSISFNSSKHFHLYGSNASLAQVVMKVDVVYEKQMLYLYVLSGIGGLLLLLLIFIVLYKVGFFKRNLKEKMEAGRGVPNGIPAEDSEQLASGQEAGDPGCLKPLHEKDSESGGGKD
LFA-1/ICAM-1 (Homo sapiens, UniProt P20701), sequence (P05107 23-769 partner): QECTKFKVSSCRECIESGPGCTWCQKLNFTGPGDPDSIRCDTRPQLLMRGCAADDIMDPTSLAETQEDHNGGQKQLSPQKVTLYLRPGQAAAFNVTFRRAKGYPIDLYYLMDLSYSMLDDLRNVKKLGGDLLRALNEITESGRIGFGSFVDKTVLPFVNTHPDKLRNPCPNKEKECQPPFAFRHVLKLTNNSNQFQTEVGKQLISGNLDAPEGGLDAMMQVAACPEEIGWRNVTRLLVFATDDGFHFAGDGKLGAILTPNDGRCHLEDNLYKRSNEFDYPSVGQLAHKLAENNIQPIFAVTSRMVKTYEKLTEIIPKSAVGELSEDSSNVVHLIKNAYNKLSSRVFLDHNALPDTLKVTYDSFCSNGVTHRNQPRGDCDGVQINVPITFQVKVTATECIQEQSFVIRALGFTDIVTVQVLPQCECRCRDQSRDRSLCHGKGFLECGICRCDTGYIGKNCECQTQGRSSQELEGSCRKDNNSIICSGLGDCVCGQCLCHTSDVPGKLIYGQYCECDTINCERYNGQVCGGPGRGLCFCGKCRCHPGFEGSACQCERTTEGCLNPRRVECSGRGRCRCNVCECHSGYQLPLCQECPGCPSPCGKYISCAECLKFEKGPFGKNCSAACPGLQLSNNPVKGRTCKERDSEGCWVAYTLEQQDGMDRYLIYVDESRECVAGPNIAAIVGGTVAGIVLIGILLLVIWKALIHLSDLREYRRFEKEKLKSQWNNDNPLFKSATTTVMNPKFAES

Structure (SMILES): CS(=O)(=O)c1cccc(C[C@H](NC(=O)c2c(Cl)cc3c(c2Cl)CCN(C(=O)NCc2ccc4ccoc4c2)C3)C(=O)O)c1 [Compound 1b, (S)-2-(2-((Benzofuran-6-ylmethyl)carbamoyl)-5,7-dichloro-1,2,3,4-tetrahydroisoquinoline-6-carboxamido)-3-(3-(methylsulfonyl)phenyl)propanoic acid]
- TUNEL positive (Cy3 labeled) cells in cornea, apoptosis (dry eye mice model [1]; 5% (W/V) compound 1b): markedly decreased; also recorded: protective effect on apoptosis of ocular surface cells
- anti-apoptotic effect compared with Lifitegrast treatment group (dry eye mice model [1]; 5% or 7% compound 1b vs 5% Lifitegrast): weaker than that of Lifitegrast
- TUNEL positive (Cy3 labeled) cells in cornea, apoptosis (dry eye mice model [1]; 7% (W/V) compound 1b): markedly decreased; also recorded: protective effect on apoptosis of ocular surface cells
- density of goblet cells on conjunctival epithelium (dry eye mice model [2]; 5% (W/V) compound 1b): significantly increased the density of goblet cells; also recorded: significantly increased goblet cell density
- density of goblet cells on conjunctival epithelium (dry eye mice model [2]; 7% (W/V) compound 1b): significantly increased the density of goblet cells; also recorded: significantly increased goblet cell density
- difference in effect between the two concentrations (dry eye mice model [3]): no statistical difference in the effect between 5% and 7%
- LFA-1/ICAM-1 antagonist activity in words (LFA-1/ICAM-1 [4]): certain LFA-1/ICAM-1 antagonist activity

Structure (SMILES): CS(=O)(=O)c1cccc(C[C@H](NC(=O)c2c(Cl)cc3c(c2Cl)CCN(S(=O)(=O)c2ccc4ccoc4c2)C3)C(=O)O)c1 [Compound 1a, (S)-2-(2-(Benzofuran-6-ylsulfonyl)-5,7-dichloro-1,2,3,4-tetrahydroisoquinoline-6-carboxamido)-3-(3-(methylsulfonyl)phenyl)propanoic acid]
- LFA-1/ICAM-1 antagonist activity in words (LFA-1/ICAM-1 [4]): decreased LFA-1/ICAM-1 antagonist activity obviously

Structure (SMILES): C#Cc1cccc(C(=O)N2CCc3c(cc(Cl)c(C(=O)N[C@@H](Cc4cccc(S(C)(=O)=O)c4)C(=O)O)c3Cl)C2)c1 [Compound 1e, (S)-2-(2-(3-Ethynylbenzoyl)-5,7-dichloro-1,2,3,4-tetrahydroisoquinoline-6-carboxamido)-3-(3-(methylsulfonyl)phenyl)propanoic acid]
- LFA-1/ICAM-1 antagonist activity in words (LFA-1/ICAM-1 [4]): decreased LFA-1/ICAM-1 antagonist activity obviously

Structure (SMILES): O=C(NC(Cc1ccc2ncccc2c1)C(=O)O)c1c(Cl)cc2c(c1Cl)CCN(C(=O)c1ccc3ccoc3c1)C2 (centres unmarked) [Compound 1f, 2-(2-(Benzofuran-6-carbonyl)-5,7-dichloro-1,2,3,4-tetrahydroisoquinoline-6-carboxamido)-3-(quinolin-6-yl)propanoic acid]
- IC50 level in words (LFA-1/ICAM-1 [4]): several micromol levels

Structure (SMILES): CS(=O)(=O)c1cccc(C[C@H](NC(=O)c2c(Cl)cc3c(c2Cl)CCN(C(=O)Cc2ccc4occc4c2)C3)C(=O)O)c1 [Compound 1c, (S)-2-(2-(2-(Benzofuran-5-yl)acetyl)-5,7-dichloro-1,2,3,4-tetrahydroisoquinoline-6-carboxamido)-3-(3-(methylsulfonyl)phenyl)propanoic acid]
- IC50 level in words (LFA-1/ICAM-1 [4]): several micromol levels
- LFA-1/ICAM-1 antagonist activity in words (LFA-1/ICAM-1 [4]): certain LFA-1/ICAM-1 antagonist activity

Structure (SMILES): O=C(NC(Cc1ccc2c(c1)S(=O)(=O)CC2)C(=O)O)c1c(Cl)cc2c(c1Cl)CCN(C(=O)c1ccc3ccoc3c1)C2 (centres unmarked) [Compound 1g, 2-(2-(Benzofuran-6-carbonyl)-5,7-dichloro-1,2,3,4-tetrahydroisoquinoline-6-carboxamido)-3-(1,1-dioxido-2,3-dihydrobenzo[b]thiophen-6-yl)propanoic acid]
- LFA-1/ICAM-1 antagonist activity in words (LFA-1/ICAM-1 [4]): loss of activity

Structure (SMILES): CS(=O)(=O)c1cccc(C[C@H](NC(=O)c2c(Cl)cc3c(c2Cl)CCN(C(=O)c2ccc4ncnn4c2)C3)C(=O)O)c1 [Compound 1d, (S)-2-(2-([1,2,4]Triazolo[1,5-a]pyridine-6-carbonyl)-5,7-dichloro-1,2,3,4-tetrahydroisoquinoline-6-carboxamido)-3-(3-(methylsulfonyl)phenyl)propanoic acid]
- LFA-1/ICAM-1 antagonist activity in words (LFA-1/ICAM-1 [4]): decreased LFA-1/ICAM-1 antagonist activity obviously

Structure (SMILES): O=C1CCc2ccc(CC(NC(=O)c3c(Cl)cc4c(c3Cl)CCN(C(=O)c3ccc5ccoc5c3)C4)C(=O)O)cc2N1 (centres unmarked) [Compound 1h, 2-(2-(Benzofuran-6-carbonyl)-5,7-dichloro-1,2,3,4-tetrahydroisoquinoline-6-carboxamido)-3-(2-oxo-1,2,3,4-tetrahydroquinolin-7-yl)propanoic acid]
- IC50 level in words (LFA-1/ICAM-1 [4]): several micromol levels

Structure (SMILES): CS(=O)(=O)c1cccc(C[C@H](NC(=O)c2c(Cl)cc3c(c2Cl)CCN(C(=O)c2ccc4ccoc4c2)C3)C(=O)O)c1 [Lifitegrast, reference compound]
- IC50 (LFA-1/ICAM-1 [5]): 9 nM
- IC50 (LFA-1/ICAM-1 [4]; IC50, Jurkat T-cell adhesion assay, text and Fig. 3): ~10.5 nM
